Bioassay records as filed in PubChem.
pCIP destab: p/CIP-EGFP fusion destabilizers, primary screen, fluorescence, F442A cells. Q05BA5. 16 h. decrease of EGFP signal, % at 10 µM. actives 0.01% (n = 290,000). AID 1984, 2009;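 active = EGFP signal decrease of at least 30% at 10 µM or well 3 SD below plate mean, unless failing retest; inactive = the rest, including hits failing retest or dose response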
T cell modulator: modulators of CD8 T cell-vesicle binding, primary screen, mouse 2C CD8+ T cells, flow cytometry. 2C CD8+ T cell-vesicle binding; hits give low values. response (vesicle binding), % at 7 µM. actives 0.068% (n = 330,000);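 active = response, share of CD8 T cells binding vesicles, and their 90th percentile fluorescence all below set limits, cut at about 80% in these data, passing the limit was not always enough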;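 also: values below 100% mean blocked vesicle binding to the CD8+ T cells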
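incubation = binding step 1.5 h, 37 °C, antibody labelling 20 min, ice | test system = 2C mouse CD8+ T cells | read-out basis = percent CD8+ FL2 mean versus row control | controls = Peptide-free naked vesicles (low) and QL9 vesicles with 0.7% DMSO vehicle (high) | detection = flow cytometry of vesicle-bound cells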
CHT allo act: CHT positive allosteric modulators, primary screen, cell-based, membrane potential dye, choline EC20; B-score at 10 µM; AID 488977, 2010; CHT-expressing cells; hits give high values; LV-AA mutant CHT in HEK293 cells; actives 0.49% (n = 310,000); High affinity choline transporter 1 (Homo sapiens), Q9GZV3;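 active = initial fluorescence not abnormally high and integrated response B-score, plate-corrected, over 3 SD above library mean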
Pemphigus Ab inh: inhibitors of pemphigus antibody binding to DSG3, primary screen, biochemical, bead-based, flow cytometry, scFv-GFP. AID 588358, 2011. binding (percent of control), % at 10 µM. Desmoglein-3 (Homo sapiens), P32926. actives 0.48% (n = 310,000). DSG3-coupled beads, scFv-anti-DSG3-GFP binding; hits give low values;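 active = binding more than 3 SD below its plate's average and above zero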;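 also: hits lower antibody fragment binding to DSG3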
GPR7 antag: GPR7 receptor antagonists, primary screen, cell-based, fluorescence, single concentration | GPR7-expressing cells, fluorescence antagonist assay | inhibition, % at 4.4 µM | actives 1.1% (n = 290,000) | AID 1861, 2009; in the data active = inhibition above about 16%, passing the limit was not always enough;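 also: cells stimulated with the agonist NPW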
Target sequence (P48145 whole entry, looked up): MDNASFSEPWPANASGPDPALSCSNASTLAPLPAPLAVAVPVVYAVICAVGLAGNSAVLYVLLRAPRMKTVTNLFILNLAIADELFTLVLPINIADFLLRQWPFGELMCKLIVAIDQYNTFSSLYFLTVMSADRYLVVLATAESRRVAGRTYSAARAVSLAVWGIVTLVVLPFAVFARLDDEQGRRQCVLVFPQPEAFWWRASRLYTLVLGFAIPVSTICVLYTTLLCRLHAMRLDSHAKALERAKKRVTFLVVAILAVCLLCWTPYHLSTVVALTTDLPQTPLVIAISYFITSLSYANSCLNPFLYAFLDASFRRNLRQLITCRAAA
CHT inh: inhibitors of human choline transporter CHT; actives 0.86% (n = 310,000); B-score at 10 µM; AID 488975, 2010; CHT-expressing cells, membrane potential dye, choline response; hits give low values;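 active = B-score over 3 SD under the library average, and starting fluorescence ratio not unusually high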;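 also: choline stimulus applied at its EC90 after an EC20 pre-addition; B-score computed on integrated fluorescence ratio after choline addition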
CHT act confirm: CHT activators, confirmation, cell-based, membrane potential dye, duplicate. actives 91% (n = 2,500). AID 504833, 2011. CHT-expressing cells, membrane potential dye fluorescence (FDSS); % of choline EC20–EC90 response window; HEK293 expressing CHT LV-AA mutant; choline added at its EC20. shares compounds with CHT allo act. activation, % at 10 µM;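 active = primary screen active, with duplicate mean activation above negative control mean plus 3 SD, cut at about 11% in these data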
HEK293 MP dye: membrane potential response in parental HEK293 cells, counter-screen for CHT activator project, cell-based, membrane potential dye | shares compounds with CHT allo act | actives 62% (n = 2,500) | AID 623908, 2012 | ratio readout change at 10 µM, hits read low | membrane potential dye fluorescence (FDSS); measured after EC20 choline addition;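 active = duplicate-averaged ratio beyond 3 SD from buffer wells, up or down, though filed actives are nearly all decreases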
Large screens that a line does not name were inactive (follow-up assays come after a bar, where shown). Only some compounds are listed: those with a hit (about 2.3% of all), similar ones and a draw of the others.

CCc1ccccc1NS(=O)(=O)c1ccc2[nH]cc(C(=O)NCC3CCCO3)c(=O)c2c1 (centres undefined)	none
Cc1ccc(NC(=O)C(c2ccccc2)N2CCN(CC(=O)NC3CC3)CC2)cc1Cl (centres undefined)	none (no result: pCIP destab, CHT allo act, GPR7 antag, CHT inh)
CC(C)CC1C(=O)N(Cc2cn(Cc3ccco3)nn2)CCS(=O)(=O)N1Cc1ccc(-c2ccc(F)cc2)cc1 (centres undefined)	none (no result: pCIP destab, T cell modulator, CHT allo act, GPR7 antag, CHT inh)
O=C(CSc1nnc(Cc2cccs2)n1C1CCCCC1)N1CCCc2ccccc21	CHT allo act 6.4 | CHT act confirm 31 | HEK293 MP dye inactive
N#Cc1c(N2CCCCC2)nc(N)c2c(N)nc3c(c12)CC(c1ccccc1)O3 (centres undefined)	none
CC(C)NS(=O)(=O)c1ccc(NCCCn2ccnc2)c([N+](=O)[O-])c1	none (no result: Pemphigus Ab inh)
Cc1cc(Oc2ccc3ccccc3c2)nc(SCC(=O)c2ccccc2)n1	CHT allo act 8, GPR7 antag 32 | CHT act confirm 53 | HEK293 MP dye inactive
Cn1c(C(=O)NC2CC2)cc2c(=O)n(C)c3ccccc3c21	none | CHT act confirm 36.3 | HEK293 MP dye -29.6
Cc1ccccc1SCC(=O)Nc1cc(C(F)(F)F)ccc1N1CCOCC1	none (no result: pCIP destab, GPR7 antag) | CHT act confirm 36.2 | HEK293 MP dye inactive
O=C(NC1CCN(Cc2ccccc2)CC1)c1ccc(S(=O)(=O)NCc2ccco2)cc1	none
Cc1cccc(N2CCN(C(c3ccncc3)c3nnnn3C(C)(C)C)CC2)c1C (centres undefined)	none | CHT act confirm 29.3 | HEK293 MP dye inactive
Cc1ccc2c(n1)sc1c(N)ncnc12	CHT allo act 8.32 | CHT act confirm 53.2 | HEK293 MP dye -32.4
CC(C)(C)n1nnnc1C(c1cccnc1)N1CCN(c2cccc(C(F)(F)F)c2)CC1 (centres undefined)	CHT allo act 7.77 | CHT act confirm 20.8 | HEK293 MP dye inactive
Cc1ccc(F)cc1NC(=O)COC(=O)C1CC2CCCC(C1)C2=O (centres undefined)	none (no result: pCIP destab, T cell modulator, CHT allo act, GPR7 antag, CHT inh)
Cc1ccccc1-c1nc(CN2CCC(C(=O)NCCN3CCOCC3)CC2)c(C)o1	none
CCOC(=O)C1CCN(C(=O)C(C)Sc2nnc3ccccn23)CC1 (centres undefined)	none (no result: pCIP destab, CHT allo act, GPR7 antag, CHT inh)
COc1ccc(N2CCN(C(CNC(=O)COc3ccccc3)c3ccco3)CC2)cc1 (centres undefined)	CHT allo act 7.14 (no result: pCIP destab, GPR7 antag) | CHT act confirm 10.5 | HEK293 MP dye inactive
Cc1cccc(-c2ocnc2C(=O)Nc2ncc(C)s2)c1	none (no result: pCIP destab, T cell modulator, CHT allo act, GPR7 antag, CHT inh)
COc1ccc(OC)c2c(C)cc(N3CCN(C(=O)c4ccc(F)cc4)CC3)nc12	CHT allo act 6.5 | CHT act confirm 41 | HEK293 MP dye -69
O=C(COC(=O)c1cc(=O)c2ccccc2o1)NCc1ccc(Cl)cc1	none (no result: pCIP destab, T cell modulator, CHT allo act, GPR7 antag, CHT inh)
NCCCC[C@H]1CN=C(N)N1CCCCC1CCCCC1	CHT allo act 11 (no result: pCIP destab, GPR7 antag) | CHT act confirm 47 | HEK293 MP dye -51
CC(C)=CC(=O)N1CCC(Oc2cccc(C(=O)NCc3ccccn3)c2)CC1	none (no result: pCIP destab, T cell modulator, CHT allo act, GPR7 antag, CHT inh)
CN(C)CCn1c(=O)n(-c2ccc(F)cc2)c(=O)c2c3c(sc21)CCCCC3	none
Cc1cc(N2CCOCC2)nc2ccccc12	CHT allo act 6.5 | CHT act confirm 45 | HEK293 MP dye -51
CC(C)C(=O)N1CCN(c2ccccc2NC(=O)c2cccc(Cl)c2)CC1	CHT allo act 6.63 | CHT act confirm 17.6 | HEK293 MP dye inactive
CCOC(=O)c1c(N)sc(N)c1C(=O)OCC	none
COc1ccccc1N1CCN(C(=O)c2cccc(S(=O)(=O)N3c4ccccc4CC3C)c2)CC1 (centres undefined)	none (no result: pCIP destab, T cell modulator, CHT allo act, GPR7 antag, CHT inh)
Cc1cc(NC(=O)CCCSc2nc(-c3ccco3)cc(C(F)(F)F)n2)n(-c2ccccc2)n1	none (no result: Pemphigus Ab inh) | CHT act confirm 15 | HEK293 MP dye inactive
CC1CCN(C(c2ccc(N(C)C)cc2)c2nnnn2Cc2ccc(F)cc2)CC1 (centres undefined)	none
Cc1cccc(CN(Nc2ccccc2)c2ccccc2)n1	none (no result: pCIP destab, T cell modulator, CHT allo act, GPR7 antag, CHT inh)
O=C(O)C1CCCCC1C(=O)Nc1ccc(S(=O)(=O)N2CCOCC2)cc1 (centres undefined)	none (no result: pCIP destab, T cell modulator, CHT allo act, GPR7 antag, CHT inh)
Cc1ccccc1Oc1nc2c(C)cccn2c(=O)c1/C=C(\C#N)C(=O)NC1CCS(=O)(=O)C1 (centres undefined)	none
c1ccc2c(N3CCCCC3)nc(N3CCOCC3)nc2c1	CHT allo act 6.7 | CHT act confirm 40 | HEK293 MP dye -44
CCOC(=O)C[C@H]1c2ccccc2S(=O)(=O)N1Cc1cccc(C(F)(F)F)c1	none (no result: pCIP destab, T cell modulator, GPR7 antag) | CHT act confirm 17 | HEK293 MP dye inactive
COc1ccc(OC)c(CNC(=O)CCS(=O)(=O)c2ccc3c(c2)oc(=O)n3C)c1	none (no result: Pemphigus Ab inh)
CC(=O)N1CCC(=NNc2ccnc3cc(Cl)ccc23)CC1	none | CHT act confirm 41 | HEK293 MP dye -24
COc1ccc(C(=O)C[n+]2ccccc2/C=N/O)cc1	none | CHT act confirm 19 | HEK293 MP dye -25
Cc1nn(CC(=O)NC2CCCCC2)c(C)c1[N+](=O)[O-]	none (no result: pCIP destab, T cell modulator, CHT allo act, GPR7 antag, CHT inh)
O=C(c1ccc(S(=O)(=O)c2cccc(Cl)c2)c([N+](=O)[O-])c1)N1CCN(c2ccccn2)CC1	CHT allo act 8.47 | CHT act confirm inactive | HEK293 MP dye inactive
O=C(O)c1cc([N+](=O)[O-])ccc1NCc1ccccn1	none (no result: pCIP destab, GPR7 antag)
O=C(CCCN1CCC(O)(c2cccc(C(F)(F)F)c2)CC1)c1ccc(F)cc1	none (no result: pCIP destab, GPR7 antag)
CCN1CCC2(CC1)C(C#N)=C(N)Oc1c2sc2nc(C)cc(C)c12	CHT allo act 6.7 (no result: Pemphigus Ab inh) | CHT act confirm 39 | HEK293 MP dye inactive
NS(=O)(=O)c1cccc(NC(=O)COC(=O)CC2Sc3ccccc3NC2=O)c1 (centres undefined)	none (no result: pCIP destab, CHT allo act, GPR7 antag, CHT inh)
CCN(c1ccccc1)S(=O)(=O)c1ccc(Cl)c(NC(=O)CN(C)Cc2cccc(F)c2)c1	none (no result: pCIP destab, T cell modulator, CHT allo act, GPR7 antag, CHT inh)
COc1cccc(NC(=O)c2nc(SC)ncc2Cl)c1	none
CCC(=O)NCC(c1ccco1)N1CCN(c2ccc(OC)cc2)CC1 (centres undefined)	none
CCc1ccc(CN2CCC(Oc3cc(C(=O)NC4CC4)ccc3OC)CC2)cc1	none (no result: pCIP destab, T cell modulator, CHT allo act, GPR7 antag, CHT inh)
CC1CCC(C(C)C)C(OC(=O)C[n+]2cc(-c3ccc(Cl)cc3)n3c2CCCCC3)C1 (centres undefined)	CHT allo act 13, GPR7 antag 59 | CHT act confirm 64 | HEK293 MP dye inactive
Cc1cc(N2CCOCC2)nc2cc(O)ccc12	CHT allo act 9.2 | CHT act confirm 74 | HEK293 MP dye -45
Cc1cc(=O)n(C)c(=O)n1CCCCCCN1CCCC1	none | CHT act confirm 44 | HEK293 MP dye -34
